XBP1 UPR activ: adaptive UPR (XBP1) activation. actives 0.33% (n = 330,000). activation, % at 20 µM. AID 463104. CHO-XBP1 luciferase reporter, IRE1-XBP1 UPR activation, luminescence; percent of tunicamycin response, DMSO as zero;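 active means versus positive control, 20 µM dose yields 30% or more activation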;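 further: 100% = tunicamycin at 10 µg/mL and 0% = DMSO only wells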
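Signal: luciferase luminescence; Assay system: CHO-XBP1 luciferase reporter cells; Amount: one thousand reporter cells per well; Dosing: 20 µM single concentration, DMSO 1%; Benchmarks: high control tunicamycin 10 µg/mL final, low control DMSO vehicle only; Schedule: 6 h compound exposure at 37 °C, 5% CO2; Evaluation: percent activation relative to tunicamycin reference.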
ABHD5-PLIN5 inh: ABHD5-PLIN5 protein interaction inhibition; AID 602281; Q00G26+Q8WTS1; Split G. princeps luciferase complementation, luminescence, 4 h; inhibition, % at 4 µM; actives 0.78% (n = 360,000);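 active means inhibition above the mean inhibition across every tested compound plus 3 SD, cut at about 22% in these data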;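 further: 0% = DMSO only wells and the 100% control is not disclosed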
Mdm2-MdmX inh: human Mdm2/MdmX binding inhibition; O15151+Q00987; SaOS-2 split-luciferase Mdm2/MdmX complementation, luminescence; inhibition, % at 8 µM; actives 3% (n = 330,000); AID 485346;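 active means inhibition of at least 50% at 8 µM in the primary screen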
UPR CHOP act: activators of apoptotic arm of unfolded protein response (CHOP); CHO-CHOP luciferase reporter, UPR activation, luminescence; percent of tunicamycin response over DMSO baseline; activation, % at 10 µM; actives 0.34% (n = 330,000); AID 449763;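 active means at 10 µM dose, activation of 40% or more, normalized to positive control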;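 further: 100% = tunicamycin at 10 µg/mL and 0% = DMSO alone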
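assay system = CHO CHOP reporter cells | amount = 500 CHO-CHOP cells per well | buffer or medium = F12 with 10% FBS | incubation = 16-18 h cell attachment, then 6 h compound exposure, 37 °C | detection = luminescence read with Steady-Glo | read-out = percent activation relative to tunicamycin control | controls = tunicamycin high control, DMSO low control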
Exocytosis inh: lytic granule exocytosis inhibition; TALL-104 LAMP-1 surface exposure, flow cytometry; cells stimulated with thapsigargin and PMA; inhibition, % at 10 µM; actives 0.66% (n = 360,000); AID 651702;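 active means inhibition above about 55%, limit read from the data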
ABHD5-PLIN5 conf: ABHD5-PLIN5 interaction inhibition, confirmed | shares compounds with ABHD5-PLIN5 inh | biochemical ABHD5-PLIN5 interaction, luminescence | inhibition, % at 4 µM | actives 67% (n = 2,200) | AID 651612; in the data active means inhibition above about 23%;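 further: 0% = DMSO vehicle wells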
HNF4 split-luc: counter-screen for ABHD5-PLIN5 inhibitors: HNF4 split-luciferase; AID 651674; actives 77% (n = 2,200); inhibition, % at 4 µM; HNF4 dimerization, luminescence, biochemical; shares compounds with ABHD5-PLIN5 inh;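 active means mean inhibition across replicate wells exceeding the computed hit threshold, cut at about 13% in these data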;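 further: light from luciferase halves that rejoin when HNF4 fusion proteins dimerize; 0% = DMSO only wells and the 100% control is not given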
* = called active by the depositor; x = no result shown. In the library only some 4% were active in any assay of this set; here they are far more common.

SMILES | XBP1 UPR activ | ABHD5-PLIN5 inh | Mdm2-MdmX inh | UPR CHOP act | Exocytosis inh | ABHD5-PLIN5 conf | HNF4 split-luc
CC(=O)Nc1cn(-c2ccccc2)nc1-c1ccccc1 | 2.4 | 2.2 | 19.3 | 1.9 | -0.4 | x | x
CC[C@]12c3[nH]c4cc(CCC(=O)N(C)C)ccc4c3CCN1C(=O)[C@@H](CC(=O)NCCN1CCOCC1)C[C@@H]2C(=O)N1CCN(C(=O)c2ccco2)CC1 | 3.2 | 1.2 | -3.7 | -0.2 | 5.6 | x | x
Cc1ccc(C(C[N+](=O)[O-])c2c(N)n(C)c(=O)n(C)c2=O)cc1 (configuration not stated) | 26.7 | 31.9* | 34.3 | 19.3 | -4.0 | 35.7* | 43.9*
OCc1nc2ccccc2n1CCOc1ccccc1 | 3.2 | -5.7 | 4.9 | 1.2 | -11.3 | x | x
O=C(NCc1cccnc1)/C(=C\c1ccc(-c2cccc(Cl)c2)o1)S(=O)(=O)c1ccccc1 | x | 81.6* | x | x | 90.5* | 96.7* | 87.7*
CC1OC(CC(=O)O)CC2=C1C(=O)c1c(O)cccc1C2=O (configuration not stated) | x | 98.9* | x | x | 88.1* | 4.2 | 5.3
CCCCCCCCN1C(=O)[C@H](CC(=O)NCc2ccc(C)o2)C[C@@]2(C(=O)OC)CCCCC=C12 | x | 35.9* | x | x | -2.5 | 22.6* | 6.7
CCCN1C2CCCC1CC(NC(=O)c1ccc(C(C)(C)C)cc1)C2 (configuration not stated) | -2.3 | 0.9 | -14.9 | 0.8 | 9.2 | x | x
NC(=O)C1CCN(C(=S)NC2CC3C=CC2C3)CC1 (configuration not stated) | -0.7 | 1.6 | -3.2 | -0.1 | -1.5 | x | x
Cc1ccc(C(=O)NCCc2nnc3ccc(SCC(=O)Nc4ccc(C)cc4C)nn23)cc1 | 1.2 | 3.6 | -4.3 | 0.0 | 0.3 | x | x
O=S(=O)(c1ccccc1)N1CCN(Cc2c(O)ccc3ccccc23)CC1 | -2.5 | 28.1* | 21.8 | -0.2 | -4.8 | 38.7* | 81.4*
Cc1ccc(-c2csc(NCCc3nc4cc(Cl)c(Cl)cc4n3CCCO)n2)cc1 | -1.4 | -2.5 | -18.0 | -2.2 | -6.0 | x | x
Cc1cc(=O)oc2cc(OCc3ccc(C(=O)OCC(=O)N(C)C4CCS(=O)(=O)C4)cc3)ccc12 (configuration not stated) | -1.9 | 2.3 | 1.2 | 1.4 | 25.8 | x | x
Cc1nc2nc(C)c(CCC(=O)N3CCN(c4ccccn4)CC3)c(C)n2n1 | -1.8 | -0.4 | -4.7 | 1.4 | -2.5 | x | x
CCn1c(=O)cc(SCC(=O)Nc2ccc(Cl)cc2)c2ccccc21 | 3.4 | 2.5 | 31.0 | 1.4 | 4.7 | x | x
O=C(O)Cc1c[nH]c2ccc(O)cc12 | -4.6 | 37.6* | 12.7 | 0.5 | 1.6 | 6.8 | 39.4*
CC(=O)OCCNc1cc(Sc2nc3ccccc3[nH]2)c2nonc2c1[N+](=O)[O-] | x | 60.0* | x | x | 11.1 | 70.7* | 112.1*
O=C(COc1ccccc1[N+](=O)[O-])N/N=C/c1ccncc1 | -3.5 | 0.9 | -3.5 | 0.3 | -1.7 | x | x
O=C(O)CCS(=O)(=O)c1nc(-c2cccs2)cc(C(F)(F)F)n1 | -0.7 | 27.6* | 8.6 | 1.9 | 8.9 | 58.7* | 66.2*
COc1ccc(CCNC(=O)c2cc(C(=O)c3cc(Cl)ccc3O)cn(CCc3ccc(OC)cc3)c2=O)cc1 | 3.1 | -3.3 | 33.0 | 20.0 | 5.6 | x | x
O=C(NCc1ccccc1)C(c1ccccc1)n1c(=O)c(-c2ccco2)nc2ccccc21 (configuration not stated) | x | 74.3* | x | x | 10.1 | 48.1* | 11.7
CCCCOc1ncnc2c1[nH]c1ccc(OCC)cc12 | 7.4 | 3.3 | 11.0 | 1.6 | -0.2 | x | x
Cc1cc(C)c2sc(N(CCCN(C)C)C(=O)c3ccc(Br)s3)nc2c1 | 6.2 | 23.3* | 39.8 | 2.0 | 29.1 | 16.7 | 8.9
N#Cc1cccc(NC(=O)c2cc(C3CCCCN3C(=O)C3CC3)on2)c1 (configuration not stated) | x | 10.0 | x | x | -3.3 | x | x
Cc1cc(C)c2sc(N(CCCN(C)C)C(=O)CN3C(=O)c4ccccc4C3=O)nc2c1 | 2.3 | 24.1* | 22.1 | 0.4 | 7.8 | 13.7 | 4.2
COc1ccc2c(c1)/C(=C/c1cc(OC)c(OC)c(OC)c1)C(=O)N2 | x | 36.1* | x | x | 4.2 | 49.4* | 43.6*
Oc1c(C(c2ccccc2)N2CCOCC2)ccc2ccccc12 (configuration not stated) | x | 39.6* | x | x | -3.0 | 102.2* | 105.9*
O=C(c1ccccc1)c1ccccc1N1C(=O)C=CC1=O | -5.1 | 44.0* | 0.9 | 8.8 | -9.7 | 45.0* | 105.4*
CC(C(c1ccc2c(c1)OCO2)c1c(N)n(C)c(=O)n(C)c1=O)[N+](=O)[O-] (configuration not stated) | 2.3 | 33.0* | 1.2 | 2.2 | 6.8 | 6.0 | 11.8

Screens as filed in PubChem.
